Active and inactive are the calls of the source. The calls are words filed in the database; no cut-off is given here.
Columns and labels:
Rattus norvegicus [1] = species: Rattus norvegicus; test: Increase in glucose oxidation rate in rat heart at 10 uM relative to control; format: functional
Outline: (§1)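 Isolated working rat hearts; glucose oxidation rate expressed as ratio of compound-treated to 0.05% DMSO vehicle control, n = 8 hearts; test concentration 10 µM, or 1 µM where stated.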

Rattus norvegicus [2] = species: Rattus norvegicus; test: Increase in glucose oxidation rate in rat heart at 1 uM relative to control; format: functional; outline: as §1
[3] = Tmax in Sprague-Dawley rat at 10 mg/kg, po; format: ADME, organism-based; set-up: dose 10 mg/kg, route oral; details: in vivo
Rattus norvegicus [4] = test: Volume of distribution in Sprague-Dawley rat at 10 mg/kg, iv or po; format: ADME, organism-based; set-up: dose 10 mg/kg, route oral; details: in vivo
Rattus norvegicus [5] = species: Rattus norvegicus; test: Cardioprotective activity in global ischemia-reperfusion rat model; format: functional, organism-based
Outline: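 Isolated rat hearts perfused aerobically 30 min, then 30 min global no-flow ischemia and 60 min aerobic reperfusion; compound at 1 µM added to perfusate either before ischemia or at onset of reperfusion.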

[6] = Half life in Sprague-Dawley rat at 10 mg/kg, iv; format: ADME, organism-based; set-up: dose 10 mg/kg, route intravenous; details: in vivo
[7] = Oral bioavailability in Sprague-Dawley rat at 10 mg/kg, iv and po; format: ADME, organism-based; details: in vivo
Outline: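 Rats dosed iv and po; F computed as ratio of dose-normalized oral to iv plasma AUC over the same time frame.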

[8] = Cmax in Sprague-Dawley rat at 10 mg/kg, po; format: ADME, organism-based; set-up: dose 10 mg/kg, route oral; details: in vivo

Structure (SMILES)	Activity (Rattus norvegicus [1])	other results
CC(C)(C)OCCCNC(=O)C1=NOC(C(O)(C(F)(F)F)C(F)(F)F)C1 (stereo unspecified)	5.42%	–
CC(C)C[C@@H](CC(=O)OC(C)(C)C)NC(=O)C1=NOC(C(O)(C(F)(F)F)C(F)(F)F)C1 (stereo partly specified)	3.24%	–
CC(C)CCCC(C)NC(=O)C1=NOC(C(O)(C(F)(F)F)C(F)(F)F)C1 (stereo unspecified)	1.26%	–
CC(C)CC(CC(=O)OC(C)(C)C)NC(=O)C1=NOC(C(O)(C(F)(F)F)C(F)(F)F)C1 (stereo unspecified)	4.28%	–
CC(C)CN(CC(C)C)C(=O)C1=NOC(C(O)(C(F)(F)F)C(F)(F)F)C1 (stereo unspecified)	2.11%	–
CC(C)(C)OC(=O)CCNC(=O)C1=NOC(C(O)(C(F)(F)F)C(F)(F)F)C1 (stereo unspecified)	4.54%	–
CC(CC(=O)OC(C)(C)C)NC(=O)C1=NOC(C(O)(C(F)(F)F)C(F)(F)F)C1 (stereo unspecified)	7.32%	Activity (Rattus norvegicus [2]): 3.07%; Tmax [3]: 0.5 h; Vss (Rattus norvegicus [4]): 2.193 L/kg; Activity (Rattus norvegicus [5]): Active; half-life [6]: 2.3 h; bioavailability [7]: 74%; Cmax [8]: 2680 ng/mL
CCCCCC(C)NC(=O)C1=NOC(C(O)(C(F)(F)F)C(F)(F)F)C1 (stereo unspecified)	0.8%	–
C[C@@H](CC(=O)OC(C)(C)C)NC(=O)C1=NOC(C(O)(C(F)(F)F)C(F)(F)F)C1 (stereo partly specified)	5.01%	–
